# DSG3 Ab inh: human desmoglein-3 autoantibody binding inhibition; 0.48% of 310,000 active; binding (percent of control), % at 10 µM; DSG3-coupled beads, scFv-anti-DSG3-GFP binding, flow cytometry; hits give low values; AID 588358;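 active = binding more than 3 SD below its plate's average and above zero; inconclusive = below that plate limit but binding exactly zero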;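 also: hits lower antibody fragment binding to DSG3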
# Neddyl block: inhibitors of human cullin neddylation. P61081+Q13564. TR-FRET cullin neddylation, biochemical. inhibition, % at 25 µM. 0.58% of 360,000 active; in the data active = inhibition above about 36%
# Target sequence (P61081 whole entry, looked up): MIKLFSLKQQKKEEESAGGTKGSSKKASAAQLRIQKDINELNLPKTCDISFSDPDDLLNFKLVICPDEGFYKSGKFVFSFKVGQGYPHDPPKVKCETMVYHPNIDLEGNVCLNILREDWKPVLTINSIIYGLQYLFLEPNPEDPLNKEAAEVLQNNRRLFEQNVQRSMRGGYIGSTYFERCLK
# Target sequence (Q13564 whole entry, looked up): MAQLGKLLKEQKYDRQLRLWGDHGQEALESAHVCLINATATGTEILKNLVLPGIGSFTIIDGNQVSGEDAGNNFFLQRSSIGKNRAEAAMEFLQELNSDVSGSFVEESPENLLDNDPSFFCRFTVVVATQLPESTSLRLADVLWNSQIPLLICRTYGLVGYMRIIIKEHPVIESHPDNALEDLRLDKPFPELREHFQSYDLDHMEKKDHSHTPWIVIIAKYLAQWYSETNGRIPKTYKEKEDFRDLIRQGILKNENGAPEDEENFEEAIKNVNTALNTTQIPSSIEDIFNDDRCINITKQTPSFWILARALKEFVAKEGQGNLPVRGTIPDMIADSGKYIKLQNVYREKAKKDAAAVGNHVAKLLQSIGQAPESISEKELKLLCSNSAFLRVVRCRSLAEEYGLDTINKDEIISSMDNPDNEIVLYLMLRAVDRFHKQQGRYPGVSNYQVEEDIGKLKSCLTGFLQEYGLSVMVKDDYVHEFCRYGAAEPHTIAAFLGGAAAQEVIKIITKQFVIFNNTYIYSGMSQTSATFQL
# Arrestin-AP2 inh: inhibitors of human beta-arrestin and AP2 interaction; FITC-arrestin peptide / GST-AP2 beads, flow cytometry; AP2 beta2 appendage carries R879A mutation; inhibition, % at 10 µM; 0.31% of 340,000 active; AID 504490;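 active = inhibition above a set limit, near 3 SD of compounds lacking own fluorescence, cut at about 54% in these data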;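 also: plate controls were DMSO wells for no effect and 5 µM unlabelled arrestin peptide for full effect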
#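 System: GST-AP2 R879A glutathione beads; medium: PBS, Tween 20 0.05%, BSA 0.1%; reagent: fluorescein-tagged arrestin peptide at 50 nM final; schedule: pre-incubation 12 min, peptide binding 1 h, room temperature; detection: flow cytometry, FL1 (488/535 nm); read-out: inhibition as reduced fluorescein signal on beads, percent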
# Efflux pump inh: inhibitors of Candida antifungal efflux pumps expressed in yeast | S. cerevisiae Candida pump triplex, Nile Red efflux | inhibition, % at 10 µM | 0.44% of 330,000 active | AID 485275;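 active = plate passing quality check with inhibition over a set limit, or well fluorescence over plate mean plus 4 SD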;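 also: Nile Red retained in pooled yeast measured as flow cytometry median fluorescence; 0% = buffer negative control and 100% = Enniatin B positive control; higher means more Nile Red kept so more efflux inhibition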
# Cmpd fluor yeast: compound fluorescence in yeast efflux pump counter-screen; shares compounds with Efflux pump inh; S. cerevisiae AD/pABC3, flow cytometry; fluorescence ratio to DMSO, % at 10 µM; 4% of 1,700 active;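 active = fluorescence ratio to DMSO above its plate's cutoff, the plate mean ratio plus 5 SD, cut at about 210% in these data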;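 also: unstained yeast with no Nile Red so the signal is compound autofluorescence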
# CaMdr1 efflux inh: blocks the Candida albicans Mdr1 efflux pump in yeast. shares compounds with Efflux pump inh. S. cerevisiae AD/CaMDR1, Nile Red efflux, flow cytometry. inhibition, % at 10 µM. 1% of 1,700 active; in the data active = inhibition above about 26%;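 also: 0% = DMSO vehicle and 100% = reference inhibitor; higher means more Nile Red retained so more efflux inhibition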
# CaCdr2 efflux inh: Candida Cdr2 efflux pump inhibition | S. cerevisiae AD/CaCDR2, Nile Red retention, flow cytometry | Nile Red retention ratio vs DMSO, % at 10 µM | shares compounds with Efflux pump inh | 4% of 1,700 active; in the data active = Nile Red retention ratio vs DMSO above about 190%;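 also: higher ratio means more blocking of Cdr2 efflux of the dye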
# Cdr1 pump inh: Candida Cdr1 efflux pump inhibition. shares compounds with Efflux pump inh. AID 588522. 1% of 1,700 active. inhibition, % at 10 µM. S. cerevisiae AD/CaCDR1, Nile Red efflux, flow cytometry;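 active = inhibition above the screen-wide mean plus twice its standard deviation, cut at about 32% in these data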
# The depositor's hits bear a star; ? = inconclusive; . = not tested or not shown; + = active, no number; ! = repeats disagree. Hits are enriched below; roughly 1.7% of the tested compounds scored in any of these assays.
SMILES,DSG3 Ab inh,Neddyl block,Arrestin-AP2 inh,Efflux pump inh,others
C[C@]12CCC3C(CCC4=CC(O)CC[C@@]43/C=N/O)C1(O)CCC2C1=CC(=O)OC1 (stereo not given in full),90.2,4.1,11.6,20.3*,Cmpd fluor yeast=102.2;CaMdr1 efflux inh=-0.3;CaCdr2 efflux inh=100.1;Cdr1 pump inh=-0.1
CCOCCCNC(=O)Cn1nc(-c2ccc(OC)c(OC)c2)ccc1=O,94.7,-15.3,.,.,
CCN(CC)CC(O)c1ccc(C2CCCC2)cc1 (stereo not given),100.5,3.3,15.3,0.0,
O=C1N[C@H](Cc2ccccc2)C(=O)N2[C@@H]3[C@H](C[C@@H]12)c1ccccc1N3OOSc1ccccc1,96.0,-17.5,18.8,0.1,
O=C(CCC(=O)N1CC2C[C@@H](C1)Cn1c2cccc1=O)NCCc1ccccc1,108.2,-1.8,-0.2,0.0,
CC(C)CC(N(C)C)C1(c2ccc(Cl)cc2)CCC1 (stereo not given),79.1*!,-5.5,9.6,0.1,
COc1ccc(NC(=O)N2CCC3(CC2)OCCO3)cc1OC,101.3,5.0,-0.7,11.1*,Cmpd fluor yeast=103.0;CaMdr1 efflux inh=-0.1;CaCdr2 efflux inh=108.0;Cdr1 pump inh=-0.1
C/C(=N\N1CCCCC1)c1c(O)[nH]c(=O)[nH]c1=O,97.5,5.8,1.6,16.4*,Cmpd fluor yeast=111.1;CaMdr1 efflux inh=-0.1;CaCdr2 efflux inh=103.0;Cdr1 pump inh=0.1
CCN(CC)c1ccc(/C=C2/C(=O)NC(=O)N(CC3CCCO3)C2=O)cc1 (stereo not given),133.3,-14.2,-3.9,-0.1,
Clc1ccc(NC2=NCCCS2)cc1Cl,96.6,-5.0,0.6,0.0,
CC1CCC(NCC(O)c2ccccc2)CC1 (stereo not given),95.4,3.6,-8.2,8.2*,Cmpd fluor yeast=107.9;CaMdr1 efflux inh=-0.1;CaCdr2 efflux inh=99.6;Cdr1 pump inh=-0.1
CCOC(=O)c1c(C)n(COCCO)c2ccc(O)cc12,91.1,4.4,13.1,7.5*,Cmpd fluor yeast=91.8;CaMdr1 efflux inh=-0.2;CaCdr2 efflux inh=91.4;Cdr1 pump inh=-0.1
Cc1ccc(N2C(=O)NC(=O)/C(=C/c3ccoc3)C2=O)cc1,.,98.1*,-1.5,.,
Cn1cccc1/C=C1/C(=O)NC(=S)N(Cc2ccc(F)cc2)C1=O,70.4*,3.5,11.2,-0.1,
COc1ccc(C2=NCC(=O)N(CC(=O)NCc3ccco3)c3sc4c(c32)CCCC4)cc1,76.1*,-6.0,9.3,0.8*,Cmpd fluor yeast=113.2;CaMdr1 efflux inh=0.3;CaCdr2 efflux inh=99.6;Cdr1 pump inh=0.3
C#C[C@]1(O)CCC2C3C(=O)C=C4C(Cl)=CCC[C@]4(C)C3CC[C@@]21C (stereo not given in full),112.8,-5.4,7.0,.,
C=C[C@H]1CN2CC[C@H]1C[C@H]2[C@H](O)c1ccnc2ccccc12,122.7,-0.8,1.7,0.0,
Cc1ccc(-c2cc(-c3ccccc3)cc(-c3ccccc3)[n+]2-c2ccccc2)cc1,102.5,23.8,-11.6,-0.1,
COc1ccccc1CN1CCN(Cc2ccc(Cl)cc2)CC1,97.9,6.1,3.5,-0.1,
COc1ccc(/C=C/C(=O)NC(=S)N2C[C@H]3C[C@H](C2)c2cccc(=O)n2C3)cc1OC,109.8,5.6,-4.9,0.1,
Cc1c2ccncc2c(C)c2c1[nH]c1ccccc12,147.6,.,16.2,5.6*,Cmpd fluor yeast=117.5;CaMdr1 efflux inh=0.3;CaCdr2 efflux inh=95.6;Cdr1 pump inh=-0.1
c1cncc(C2CCCN2)c1 (stereo not given),.,.,.,-0.2,
O=c1[nH]sc2cc(F)ccc12,4.9*,3.6,33.2,.,
CC(C)CC(NC(=O)CCCNC(=O)CCC(=O)OC1O[C@H]2OC3(C)CC[C@H]4[C@H](C)CCC(C1C)C24OO3)C(=O)O (stereo not given in full),?,-5.2,11.1,0.1,
Cc1ccc2c(c1Cl)NC(C(=O)O)C1CC(Sc3ccccc3[N+](=O)[O-])C(Cl)C21 (stereo not given),40.5*,-11.0,5.0,0.0,
SMILES,DSG3 Ab inh,Neddyl block,Arrestin-AP2 inh,Efflux pump inh,others
Cc1ccc(-c2cc(-c3ccc(C)cc3)[n+](-c3ccccc3)c(-c3ccc(C)cc3)c2)cc1,108.3,44.7*,6.1,34.4*,Cmpd fluor yeast=105.0;CaMdr1 efflux inh=19.6;CaCdr2 efflux inh=+;Cdr1 pump inh=15.2
CC1=CC(=O)OC2CC3OC4C[C@@H](C)C5OC6CC7O[C@]8(C)C/C=C\C9OC%10CC%11OC(CC(C)CO)CC(O)[C@]%11(C)OC%10CC9OC8C[C@]7(C)O[C@]6(C)CCC5OC4C[C@]3(C)OC12 (stereo not given in full),97.8,-24.8,-3.3,1.4*,Cmpd fluor yeast=105.0;CaMdr1 efflux inh=0.2;CaCdr2 efflux inh=105.7;Cdr1 pump inh=0.8
O=C1NC(=O)C(CCc2ccncc2)(CCc2ccncc2)C(=O)N1C1CCCCC1,103.1,-15.4,49.2,1.0*,Cmpd fluor yeast=76.9;CaMdr1 efflux inh=0.0;CaCdr2 efflux inh=120.8;Cdr1 pump inh=-0.2
O=C(c1ccc2c3c(cccc13)CC2)C1CCCN(CC2CC2)C1 (stereo not given),106.3,.,-10.6,0.0,
CCOC(=O)c1cc(C)sc1/N=C/C1C(=O)NC(=S)NC1=O,69.2*,7.7,22.6,0.2,
C=CC1CN2CCC1CC2c1[nH]c2ccccc2c1CCO (stereo not given),93.4,-4.7,-0.1,12.6*,Cmpd fluor yeast=88.7;CaMdr1 efflux inh=0.1;CaCdr2 efflux inh=97.5;Cdr1 pump inh=-0.3
CCOc1ccc(N2C(=O)/C(=C/c3ccco3)C(=O)NC2=S)cc1,13.9*,-17.1,3.5,0.0,
O=P(N1CC1)(N1CC1)N1CCc2ccccc21,108.8,2.0,34.8,.,
CN(C)c1ccc(C=C2C(=O)NC(=O)NC2=O)cc1[N+](=O)[O-],98.5,-25.5,5.3,0.2,
COP(=O)(C#Cc1ccccc1)C(O)c1ccc(Br)cc1 (stereo not given),114.0,8.0,21.2,0.1,
O=c1[nH]c(=O)n(CC2CCCO2)c(O)c1/C=C1\C=Nc2ccccc21 (stereo not given),99.8,4.7,7.1,2.6*!,Cmpd fluor yeast=103.0;CaMdr1 efflux inh=-0.2;CaCdr2 efflux inh=89.3;Cdr1 pump inh=0.3
O/N=C1\CCC2CN(C3CCCCC3)CC2C1 (stereo not given),11.8*,4.4,-2.0,0.5,
CC(C(=O)Nc1ccc(Br)cc1C(=O)c1ccccc1)N1CCCCC1 (stereo not given),100.2,-1.9,10.6,-0.1,
O=C1NC(=O)C(=Cc2coc3ccccc3c2=O)C(=O)N1,99.8,24.1,-1.6,0.1,
CC[C@H]1c2ccccc2[C@@H]2CC[C@H]1N2c1ccccc1,.,0.5,.,.,
OC(c1ccc(F)cc1)C(c1ccccc1)N1CCOCC1 (stereo not given),23.4*,-11.5,26.6,-0.1,
C/C(=N\N1CCCCCC1)c1c(O)n(-c2ccccc2)c(=O)[nH]c1=O,.,1.6,4.1,0.0,
CCOC(=O)c1c(/N=C/C2C(=O)NC(=S)NC2=O)sc(C)c1C,.,.,.,0.1,
Nc1ccc2ccc3cccc[n+]3c2c1,90.5,-5.6,15.6,3.8*,Cmpd fluor yeast=272.0*;CaMdr1 efflux inh=3.9;CaCdr2 efflux inh=184.9*;Cdr1 pump inh=2.6
Cc1ccc2c(CN3CC=C(c4ccccc4)CC3)cc(=O)oc2c1C,98.1,-12.3,-0.1,-0.1,
O=C(Cc1cccs1)N1CCC2(CC1)OCCO2,102.3,5.0,-6.4,0.0,
Cc1cccc(N2C(=O)NC(=O)/C(=C/c3cc4c(cc3[N+](=O)[O-])OCO4)C2=O)c1,100.9,49.4*,17.6,0.2,

# High-throughput results deposited in PubChem by several laboratories.
